# Bioassay records (PubChem BioAssay)
# In the library only some 2.3% were active in any assay of this set; here they are far more common.
# TRPC4 agonist: opens the mouse TRPC4 cation channel; HEK293 TRPC4beta/mu-opioid, Fluo4 calcium fluorescence; active compounds read high; B-score at 10 µM; Q9QUQ5; hit rate 0.49% among 310,000;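 active = B-score above 5 SD of library B-scores, and initial fluorescence ratio not above library mean plus 5 SD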;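 note: positive B-score marks a calcium rise read as TRPC4 activation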
# Target sequence (Q9QUQ5 whole entry, looked up): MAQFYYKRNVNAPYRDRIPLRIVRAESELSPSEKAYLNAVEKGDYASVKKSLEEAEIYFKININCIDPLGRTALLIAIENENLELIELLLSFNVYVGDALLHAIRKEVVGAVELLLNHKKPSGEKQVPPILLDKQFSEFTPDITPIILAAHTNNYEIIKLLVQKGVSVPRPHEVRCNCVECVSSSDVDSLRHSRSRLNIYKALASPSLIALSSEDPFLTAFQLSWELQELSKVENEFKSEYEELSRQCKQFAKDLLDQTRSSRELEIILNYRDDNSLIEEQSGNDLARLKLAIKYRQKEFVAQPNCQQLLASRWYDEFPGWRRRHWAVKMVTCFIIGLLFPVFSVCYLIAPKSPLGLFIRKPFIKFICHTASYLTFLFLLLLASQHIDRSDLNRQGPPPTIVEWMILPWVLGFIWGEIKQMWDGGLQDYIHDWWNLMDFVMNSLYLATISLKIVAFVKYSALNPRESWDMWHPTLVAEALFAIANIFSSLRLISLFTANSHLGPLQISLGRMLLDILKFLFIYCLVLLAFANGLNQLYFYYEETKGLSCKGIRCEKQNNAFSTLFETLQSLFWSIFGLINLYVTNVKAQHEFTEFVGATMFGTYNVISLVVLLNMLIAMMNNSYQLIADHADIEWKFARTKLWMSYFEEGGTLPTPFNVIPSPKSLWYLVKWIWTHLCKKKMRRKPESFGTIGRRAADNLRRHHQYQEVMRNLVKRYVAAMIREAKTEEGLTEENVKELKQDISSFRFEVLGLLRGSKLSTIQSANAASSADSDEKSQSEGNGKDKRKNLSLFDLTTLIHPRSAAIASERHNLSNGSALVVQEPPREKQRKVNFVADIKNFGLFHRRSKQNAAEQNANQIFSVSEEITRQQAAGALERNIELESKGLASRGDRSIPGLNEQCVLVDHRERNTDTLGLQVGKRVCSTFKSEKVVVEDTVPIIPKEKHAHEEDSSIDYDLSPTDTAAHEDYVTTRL
#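 Incubation: 45 min room-temperature Fluo4 loading, 110 s read / System: HEK293 cells stably co-expressing mouse TRPC4beta and mu-opioid receptor / Signal: Fluo4 fluorescence, kinetic / Control set: buffer (low) and maximal DAMGO (high) / Measure: integrated baseline-normalised fluorescence ratio, converted to per-well B score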
# TRPC6 inh: mouse TRPC6 channel inhibition | B-score at 10 µM | hit rate 1.1% among 310,000 | HEK293-TRPC6, membrane potential dye, ACh-evoked depolarization; active compounds read low | Q61143;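 active = B-score under library mean minus 3 SD, initial fluorescence not abnormally high, positive integrated signal ratio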;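 note: B-score derived from integrated fluorescence ratio over the kinetic read; more negative B-score means stronger inhibition of depolarization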
# TRPC4 potent: allosteric potentiators of mouse TRPC4 channel. Q9QUQ5. HEK293 TRPC4beta/mu-opioid, DAMGO EC20, Fluo-4 Ca2+ flux; active compounds read high. B-score at 10 µM. hit rate 0.42% among 310,000. AID 2227;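 active = B-score of calcium response area above 5 SD of library B-scores, with initial fluorescence ratio within 5 SD of library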;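 note: B-score of integrated fluorescence ratio over time as area under calcium response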
# TRPC4 inh: inhibitors of mouse TRPC4 channel; B-score at 10 µM; HEK293 TRPC4beta/mu-opioid, DAMGO-evoked Fluo4 calcium flux; active compounds read low; hit rate 0.39% among 300,000;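 active = B-score over 3 SD under the library average, no early fluorescence shift, positive overall ratio signal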
#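 Assay system: TRPC4beta/mu-opioid receptor HEK293 cell line; compound dosing: single concentration per test compound; detection: Fluo4 Ca2+ flux fluorescence; evaluation: per-well B score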
# TRPC6 act: activates the mouse TRPC6 cation channel | Q61143 | HEK293-TRPC6 membrane potential dye fluorescence; active compounds read high | B-score at 10 µM | hit rate 0.13% among 310,000 | AID 2550;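 active = B-score of the integrated fluorescence ratio above library mean plus 3 SD, and starting fluorescence ratio within library mean plus 5 SD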;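 note: higher score means more depolarization so channel activation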
# * hit, by the source's call; i = inactive; . = not tested or not shown; ! = not active in a repeat.
SMILES,TRPC4 agonist,TRPC6 inh,TRPC4 potent,TRPC4 inh,TRPC6 act
COc1ccc(/C=N/NC(=O)C2COc3ccccc3O2)cc1OC (stereo not given),150*,i,i,i,i
O=C(Nc1nnc2n1CCS2)c1ccc(Br)o1,i,i,68*,i,i
CC1(C)Cc2c(cnn2-c2ccccc2)-c2c1c1ccccc1n2CC(O)CBr (stereo not given),i,i,i,i,i
Cc1nnc(NC(=O)c2ccccc2Oc2ccccc2)s1,i,i,i,.,i
COc1ccc(N(C(C)=O)S(=O)(=O)c2cccc3cccnc23)cc1,i,i,i,i,i
O=c1oc2ccccc2c2c1ncn2CCN1CCOCC1,i,i,i,i,i
Cc1ccccc1NC(=S)NCc1cccn1C,i,i,i,i,i
O=C(O)/C=C/c1nc(-c2ccccc2)n2ccccc12,i,i,i,i,i
CC(OCC(O)CN(C)CCOc1ccccc1)c1ccc(Cl)cc1 (stereo not given),i,i,i,-6*,i
CCC(=O)N(C)CCc1cc2c(c(OC)c1/C=N/NC(=O)c1ccc(Br)cc1)OCO2,i,i,i,-7*,i
Cc1ccc(C2=NN(CCC(=O)NCCCN3CCOCC3)C(=O)CC2)cc1,i,i,i,i,i
CN(C(=O)c1ccc(S(=O)(=O)N2CCCCC2)cc1)C1CCS(=O)(=O)C1 (stereo not given),i,i,i,i,i
COc1cc2c(C(=O)N(C)c3ccc(F)cc3)cn(C)c(=O)c2cc1OC,i,i,i,i,i
COc1ccccc1CNS(=O)(=O)c1ccc2c(c1)NC(=O)C(C)S2 (stereo not given),i,i,i,i,i
C/C(=N/OCO/N=C(\C)c1ccc(F)cc1F)c1ccc(F)cc1F,i,i,i,i,i
CC(C)(C)C(=O)NC(=S)NNC(=O)c1sc2ccccc2c1Cl,256*,i,i,i,i
OC1(c2cccs2)CN(c2ccc(Cl)cc2)C2=[N+]1CCCS2 (stereo not given),i,i,i,i,i
CCOc1ccc(CN2CCN(C(=O)c3ccccc3)CC2)cc1,i,i,i,-7*,i
NCCc1nnc(SCc2ccccc2)o1,i,i,16*,i,i
Cc1cccc(/C=N/n2c(C)cc(C)c(C#N)c2=O)c1,i,i,i,i,i
Cc1cccc(Cn2c(SCCN3CCCCC3)nc3c2c(=O)[nH]c(=O)n3C)c1,i,-5.7*,i,i,i
COCCN1CCN(c2c3c(nc4cc(-c5cccc(F)c5)nn24)CCC3)CC1,60*,i,11*,i,i
Cc1nc(S(=O)(=O)N2CCN(C3c4ccccc4-c4ccccc43)CC2)cn1C,i,i,i,i,i
CCCCn1c(=NC(=O)c2cccnc2)c(C(=O)OCC)cc2c(=O)n3ccccc3nc21,i,i,46*,i,i
Clc1nc(Nc2ccc(N3CCOCC3)cc2)c2ccccc2n1,i,i,i,i,i
SMILES,TRPC4 agonist,TRPC6 inh,TRPC4 potent,TRPC4 inh,TRPC6 act
CNCc1ccccc1Sc1cccc2ccccc12,46*,i,i,-6*,i
CCCCN(C)CCNC(=O)c1cc(-c2cccnc2)nc2ccc(S(=O)(=O)N3CCC(C)CC3)cc12,57*,i,i,i,i
Cc1ccc(NC(=O)c2cncc(Br)c2)c(O)c1,i,i,i,i,i
O=C(NCCN1CCCC1)c1ccc2c(=O)n(CCc3ccccc3)c(=O)[nH]c2c1,i,i,12*,i,i
CN(CC(=O)Nc1cccc(F)c1)C(=O)COc1cccc2c1OC(C)(C)C2,i,i,i,i,i
Cc1cc(OCCCCCN2CCCC2)ccc1Cl,i,i,i,i,i
C/C=C/c1ccc(OCc2cc(=O)n3cc(C)ccc3n2)c(OC)c1,i,i,i,i,i
COc1ccc(N2CCN(C(CNC(=O)C(C)C)c3ccc4c(c3)OCO4)CC2)cc1 (stereo not given),51*,i,i,i,i
CCOC(=O)c1ccc(Oc2coc3cc(O)ccc3c2=O)cc1,i,i,i,i,i
COc1ccc(CCN=C(N)Nc2nc(C)cc(C)n2)cc1,i,i,i,-6*,i
CC(C)c1ccc(C(C)NCCS(=O)(=O)c2ccc(Br)cc2)cc1 (stereo not given),i,i,19*,i,i
Cc1ccc(SCCNCc2ccco2)cc1,i,i,10*,i,i
CC(=O)N/C(=C\c1ccccc1)C(=O)OC(C)C(=O)NCc1ccccc1 (stereo not given),i,i,i,i,i
CC(C)(CO)NC(=O)c1ccc2c(c1)C(=O)c1ccccc1-2,i,i,11*,i,i
CCOc1c(Br)cc(CNC2CCCCCCC2)cc1OC,i,i,i,-6*,i
Cc1csc2c(N3CCN(C(=S)Nc4ccc(F)cc4F)CC3)ncnc12,124*,i,i,i,i
CC(Oc1ccc(Cl)cc1Cl)c1nc(-c2ccccn2)no1 (stereo not given),i,i,i,-6*,i
COc1ccc(OCCN(C)Cc2c(O)ccc3ccccc23)cc1,i,i,18*,i,i
O=C(NC1CCCCC1)C(c1cc2c(cc1[N+](=O)[O-])OCO2)N1CCCCC1 (stereo not given),i,i,i,i,i
CCc1ccc(N(C(=O)c2snc(C(N)=O)c2N)C(C(=O)NC2CCCC2)c2ccco2)cc1 (stereo not given),i,i,i,i,i
O=C(Nc1cccc(Cl)c1)N1CCN2C(=O)c3ccccc3C12c1ccccc1 (stereo not given),i,i,i,-6*,i
COc1ccc(NC(C)=O)cc1NC(C)C(=O)Nc1cc(C(F)(F)F)ccc1N1CCOCC1 (stereo not given),i,i,27*,i,i
CC(C)Cc1nnc(NC(=O)c2ccc(N3CCCC3=O)cc2)s1,i,i,i,i,i
O=C(COc1ccc(Cl)cc1[N+](=O)[O-])NC1CCCCC1,i,i,85*,i,i
COC(=O)c1c(NC(=O)C2CCCCC2C(=O)O)sc2c1CCCCC2 (stereo not given),i,i,i,i,i
SMILES,TRPC4 agonist,TRPC6 inh,TRPC4 potent,TRPC4 inh,TRPC6 act
Cc1nn2c(N3CCN(C)CC3)c3c(nc2c1-c1ccccc1)CCCC3,i,i,28*,i,i
CC(=O)c1ccc(N2CCN(C(=O)C(=O)c3c(C)[nH]c4ccccc34)CC2)cc1,i,i,10*,i,i
Fc1ccccc1COc1ccc(Br)cc1CNCc1cccnc1,i,i,i,i,i
Cc1cccc(NC(=O)CSc2nnc(-c3cc(C)n(-c4ccccc4)c3C)o2)c1C,i,i,i,-7*,i
CC(C)Cc1cc(C(=O)Nc2cc(C(F)(F)F)ccc2Cl)no1,i,i,10*,i,i
COc1cccc(NC(=S)NC(=O)c2cccnc2)c1,i,i,i,i,i
